Bioassay records from PubChem.
GSK3A inh: blocks human GSK-3 alpha kinase | inhibition, % at 10 µM | 320,000 compounds, 0.1% hits | ADP-Glo luminescence, 60 min | AID 2650 | P49840;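 active means more than half of replicates show inhibition above 20%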;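 further: GST-tagged GSK-3 alpha with peptide substrate and 25 µM ATP; 0% = DMSO neutral wells and 100% = GW8510 positive control wells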
DYRK1A inh: Dyrk1A (rat) kinase inhibition | ADP-Glo luminescence, NFATc1 peptide | 310,000 compounds, 0.43% hits | inhibition, % at 12.5 µM; in the data active means inhibition above about 50%;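 further: plate controls were vehicle with enzyme for no effect and no enzyme for full effect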
GSK3beta inhib: blocks human GSK3beta kinase activity; P49841; GST-GSK3beta kinase, ADP-Glo luminescence, 60 min; hits give low values; activity score (negative = inhibition), % at 10 µM; 300,000 compounds, 0.038% hits; AID 2097;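 active means more than half of replicate wells score below -50%, meaning over 50% inhibition versus plate controls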;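 further: 0% = median DMSO wells and -100% = median GW8510 positive control wells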
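Test system – GST-tagged human GSK3beta kinase, cell-free · Incubation – 60 min enzyme reaction, room temperature · Signal – ADP-Glo luminescence · Also added – peptide substrate and ATP at 25 µM · Controls – DMSO neutral wells and GW8510 at 20 µM as positive · Buffer or medium – Tris/MgCl2 kinase buffer · Measure – Luminescence-derived activity versus plate DMSO and GW8510 wells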
STK33 kinase inh: inhibitors of human STK33 kinase; Q9BYT3; purified STK33, MBP phosphorylation, ADP-Glo luminescence; inhibition, % at 10 µM; 320,000 compounds, 0.073% hits; AID 2661;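 active means inhibition at or above 25%, using the most active replicate where run in duplicate; inactive means inhibition below 25%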
Target sequence (Q9BYT3 whole entry, looked up): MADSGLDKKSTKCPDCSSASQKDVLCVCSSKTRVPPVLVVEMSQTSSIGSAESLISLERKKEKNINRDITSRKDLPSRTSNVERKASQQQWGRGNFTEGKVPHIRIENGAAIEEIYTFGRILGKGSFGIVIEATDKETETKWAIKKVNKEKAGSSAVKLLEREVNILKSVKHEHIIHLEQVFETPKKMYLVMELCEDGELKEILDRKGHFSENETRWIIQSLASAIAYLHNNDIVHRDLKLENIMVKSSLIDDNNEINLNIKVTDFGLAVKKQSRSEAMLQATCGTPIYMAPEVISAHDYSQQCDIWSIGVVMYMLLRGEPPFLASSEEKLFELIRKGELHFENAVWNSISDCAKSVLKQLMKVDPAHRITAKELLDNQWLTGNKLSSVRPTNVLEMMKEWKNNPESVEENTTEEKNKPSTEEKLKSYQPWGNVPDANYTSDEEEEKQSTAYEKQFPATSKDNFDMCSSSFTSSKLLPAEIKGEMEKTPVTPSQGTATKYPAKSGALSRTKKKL
ADP-Glo artifact: interferes with ADP-Glo luciferase readout without Dyrk1A; 1,300 tested, under 10 active; AC50, µM (top dose mostly 12 µM), inactives show at the top dose activity change, negative = inhibition; shares compounds with DYRK1A inh; ADP-Glo luciferase artifact assay, no Dyrk1A, luminescence;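 active means fitted half-maximal dose AC50 no more than ten times the top valid tested dose, with luminescence dropping as dose rises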
* hit, by the source's call. The entries come from a sample that favours hits as a whole.

What do the screens show for `CN(C)CCCOC(=O)COc1ccc(Br)cc1`?
GSK3A inh: -9.0; DYRK1A inh: 68.5*; GSK3beta inhib: -2.0; STK33 kinase inh: -1.1; ADP-Glo artifact: 9.0%

Results for COc1ccc(CCNC(=O)COC(=O)c2ccc(N3CCCC3=O)cc2)cc1OC ?
GSK3A inh: 5.8; DYRK1A inh: 8.0; GSK3beta inhib: -0.4; STK33 kinase inh: -0.5

What do the screens show for `CC(=O)Nc1cccc(-c2cnc(N)c(C(=O)c3cccnc3)n2)c1`?
GSK3A inh: 88.5*; DYRK1A inh: 88.2*; STK33 kinase inh: 12.8; ADP-Glo artifact: 12.9%

How did Cc1oc2ncnc(N)c2c1C do in these assays?
GSK3A inh: 2.5; DYRK1A inh: 50.3*; GSK3beta inhib: -5.1; STK33 kinase inh: 1.2; ADP-Glo artifact: 7.5%

Results for C[N+](C)(CCOc1ccccc1)Cc1ccccc1 (tested in a mixture with another compound) ?
GSK3A inh: 9.7; DYRK1A inh: 92.3*; GSK3beta inhib: -3.4; STK33 kinase inh: 0.8; ADP-Glo artifact: 7.1%

Results for CCn1c2ccc(F)cc2c2nnc(SCCN3CCCCC3)nc21 ?
GSK3A inh: -0.6; DYRK1A inh: 4.1; GSK3beta inhib: 0.3; STK33 kinase inh: 0.1

How did Cc1nonc1C(=O)N/N=C/c1ccc(O)c(O)c1 do in these assays?
GSK3A inh: 5.2; DYRK1A inh: 15.2; GSK3beta inhib: 4.8; STK33 kinase inh: 3.4

What do the screens show for `c1ccc2c(-c3nc(C4CCCCC4)no3)cc(-c3ccncc3)nc2c1`?
GSK3A inh: -1.0; DYRK1A inh: 71.6*; GSK3beta inhib: 0.1; STK33 kinase inh: -0.1; ADP-Glo artifact: 7.6%

Results for CCCN(CCC)CCNC(=O)c1cc2c(=O)n(C)c3ccccc3c2n1C ?
GSK3A inh: 3.4; DYRK1A inh: 70.0*; GSK3beta inhib: 1.1; STK33 kinase inh: 1.8; ADP-Glo artifact: 9.6%

How did CCCCC(=O)NC(=S)Nc1ccc(S(=O)(=O)N2CCCC2)cc1 do in these assays?
GSK3A inh: -2.5; DYRK1A inh: -7.1; GSK3beta inhib: -1.5; STK33 kinase inh: -0.4

Results for CCc1ccc(O)c(N=Cc2ccccc2O)c1 ?
GSK3A inh: -1.9; DYRK1A inh: -0.3; GSK3beta inhib: 6.1; STK33 kinase inh: -4.3

How did O=c1c(-c2ccccc2)c(-c2ccccc2)oc2cc(O)cc(O)c12 do in these assays?
GSK3A inh: 7.0; DYRK1A inh: 46.3; GSK3beta inhib: -4.1; STK33 kinase inh: -2.2

How did C#CCN1C=C(C(=O)OCC)C(C)N(Cc2ccccc2I)S1(=O)=O (configuration not stated) do in these assays?
DYRK1A inh: -2.2

How did CCC(Oc1ccccc1)C(=O)Nc1ncc([N+](=O)[O-])s1 (configuration not stated) do in these assays?
GSK3A inh: -3.7; DYRK1A inh: 1.0; GSK3beta inhib: 2.5; STK33 kinase inh: 0.1

How did Cc1ccccc1/C=N/Nc1ncnc2nc[nH]c12 do in these assays?
GSK3A inh: 54.1*; DYRK1A inh: 62.8*; GSK3beta inhib: -36.0; STK33 kinase inh: 8.3; ADP-Glo artifact: 8.0%

Results for N=C1/C(=C\c2ccc(SCc3ccccc3)o2)C(=O)N=C2SC(CC(=O)N3CCOCC3)=NN12 ?
GSK3A inh: -2.9; DYRK1A inh: -5.1; GSK3beta inhib: 0.4; STK33 kinase inh: -0.7

What do the screens show for `Nc1c(C(=O)NCc2ccccc2)nnn1Cc1ccccc1`?
GSK3A inh: -3.1; DYRK1A inh: 60.3*; GSK3beta inhib: 6.8; STK33 kinase inh: 0.3; ADP-Glo artifact: 10.2%

How did Oc1ccc(-c2nc(-c3ccc(O)c(O)c3)cs2)cc1 do in these assays?
GSK3A inh: 31.4; DYRK1A inh: 71.6*; GSK3beta inhib: 3.7; STK33 kinase inh: 18.8; ADP-Glo artifact: 7.4%

Results for CCC1(CC)NC(=O)N(CC(=O)Nc2sc3c(c2C(N)=O)CCC3)C1=O ?
GSK3A inh: 28.0; DYRK1A inh: 65.5*; GSK3beta inhib: -8.9; STK33 kinase inh: 0.6; ADP-Glo artifact: 2.0%

How did OC1COC(O)C(O)C1O (configuration not stated) do in these assays?
GSK3A inh: -0.5; DYRK1A inh: 7.5; GSK3beta inhib: -5.2; STK33 kinase inh: -1.8

What do the screens show for `COc1ccc2nc(NC(=O)CSc3nccc(C)n3)sc2c1`?
GSK3A inh: 14.9; DYRK1A inh: 43.4; GSK3beta inhib: -14.7; STK33 kinase inh: 3.0
